This is an account of results in ChEMBL document CHEMBL4196144, “Minor Nortriterpenoids from the Twigs and Leaves of Rhododendron latoucheae” (J Nat Prod, 2018).

Molecules are shown by their SMILES.

The test system of data set [1] is Human alphaherpesvirus 1. The experiment in a line: Antiviral activity against HSV1 F VR 733 infected in African green monkey Vero cells assessed as inhibition of virus-induced cytopathic effect. In kind it is functional, organism-based. Particulars: Human alphaherpesvirus 1, Strain F ATCC VR 733, Vero. A general note: Damage to the host cells serves as the signal in cytopathic effect assays.

Data set [2] can be described thus: Cytotoxicity against African green monkey Vero cells measured after 48 hrs. Format: cell-based. Particulars: chlorocebus sabaeus, read-out: TC50. In short, it runs like this:
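TC50 is the concentration that inhibits Vero cell growth by 50%. It is used with the antiviral IC50 to give a selectivity index (TC50/IC50).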

Data set [3] is described as follows: Selectivity index, ratio of TC50 for African green monkey Vero cells to IC50 for HSV1 strain F VR 733 infected in African green monkey Vero cells. Format: toxicity. Particulars: read-out: Selectivity Index. The gist of the method:
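Calculated as TC50/IC50 in Vero cells. TC50 is the cytotoxic concentration that inhibits Vero cell growth by 50%. No SI was assigned where it could not be determined under the test conditions.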

Data set [4] relates to Influenza A virus. The experiment in a line: Antiviral activity against Influenza A virus A/95-359 infected in MDCK cells assessed as inhibition of virus-induced cytopathic effect. Format: functional, organism-based. Particulars: A/95-359, MDCK. In short, it runs like this:
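MDCK cells; IC50 given as the mean of three independent determinations.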

Data set [5] in a line: Cytotoxicity against MDCK cells measured after 48 hrs. In kind it is cell-based, Canis lupus familiaris. As to conditions: dog, read-out: TC50. The gist of the method: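 TC50 is the concentration that inhibits MDCK cell growth by 50%, reported as the mean of three independent determinations. It is paired with the anti-influenza A IC50 to give a selectivity index (TC50/IC50).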

Data set [6] can be described thus: Selectivity index, ratio of TC50 for MDCK cells to IC50 for Influenza A virus A/95-359 infected in MDCK cells. In kind it is toxicity, cell-based. Particulars: dog, read-out: Selectivity Index. The gist of the method: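 Ratio of TC50 to IC50, both in MDCK cells. TC50 is the concentration that inhibits MDCK cell growth by 50%. Values are means of three independent determinations. No SI was assigned where it could not be determined under the test conditions.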

In the case of `CC1=C2C3=CC[C@@H]4[C@@]5(C)C[C@@H](O)[C@@H](O)[C@@](C)(CO)[C@@H]5CC[C@@]4(C)[C@]3(C)CC[C@@]23CC[C@]1(C)OO3`, the IC50 was 6.41 µM in data set [1] and over 33.3 µM in data set [4]. Further, the CC50 at 48 h in data set [2] worked out at 23.1 µM; in data set [5], 57.7 µM. Also, the selectivity ratio in data set [3] worked out at 3.6.

As to `CC(=O)CCC1=C(C(C)=O)C2=CC[C@@H]3[C@@]4(C)C[C@@H](O)[C@@H](O)[C@](C)(CO)[C@@H]4CC[C@@]3(C)[C@]2(C)CC1`, the IC50 in data set [1] and in data set [4] was over 33.3 µM throughout. Moreover, the CC50 at 48 h in data set [2] is 69.3 µM; in data set [5], over 100 µM.

Turning to `Cc1ccc2c(c1C)C1=CC[C@@H]3[C@@]4(C)C[C@@H](O)[C@H](O)[C@@](C)(CO)[C@@H]4CC[C@@]3(C)[C@]1(C)CC2`, the IC50 in data set [1] turned out to be 0.41 µM; in data set [4], 1.23 µM. In addition, the figures for the CC50 at 48 h in data set [2] and in data set [5] were 1.78 µM and 3.7 µM, respectively. Further, the results for the selectivity ratio in data set [3] and in data set [6] were 4.3 and 3, respectively.

With `CC1=C2C3=CC[C@@H]4[C@@]5(C)CC[C@@H](O)[C@](C)(CO)[C@@H]5CC[C@@]4(C)[C@]3(C)CC[C@]23CC[C@@]1(C)OO3`, the IC50 in data set [1] and in data set [4] was over 11.1 µM throughout. Also, the results for the CC50 at 48 h in data set [2] and in data set [5] were 33.3 µM and 19.2 µM, respectively.

As for `CC1=C2C3=CC[C@@H]4[C@@]5(C)CC[C@@H](O)[C@@](C)(CO)[C@@H]5CC[C@@]4(C)[C@]3(C)CC[C@@]23CC[C@]1(C)OO3`, the IC50 in data set [1] and in data set [4] was over 11.1 µM each time. Further, the CC50 at 48 h in data set [2] came to 57.7 µM; in data set [5], 19.2 µM.

Turning to `Cc1ccc2c(c1C)C1=CC[C@@H]3[C@@]4(C)[C@H](O)[C@@H](O)[C@@H](O)[C@@](C)(CO)[C@@H]4CC[C@@]3(C)[C@]1(C)CC2`, the figures for the IC50 in data set [1] and in data set [4] were over 0.41 µM and over 1.23 µM, respectively. Further, the results for the CC50 at 48 h in data set [2] and in data set [5] were 1.78 µM and 2.57 µM, respectively.

On to `Cc1ccc2c(c1C)C1=CC[C@@H]3[C@@]4(C)CC[C@@H](O)[C@](C)(CO)[C@@H]4CC[C@@]3(C)[C@]1(C)CC2`, for which the IC50 in data set [1] is over 1.23 µM; in data set [4] it was over 11.1 µM. Also, the CC50 at 48 h came out at 5.34 µM in data set [2] and 19.2 µM in data set [5].

As for `Cc1ccc2c(c1C)C1=CC[C@@H]3[C@@]4(C)C[C@@H](O)[C@@H](O)[C@](C)(CO)[C@@H]4CC[C@@]3(C)[C@]1(C)CC2`, the IC50 in data set [1] was over 1.23 µM; in data set [4] it was over 3.7 µM. Moreover, the CC50 at 48 h is 3.7 µM in data set [2] and 7.7 µM in data set [5].

With `Cc1ccc2c(c1C)C1=CC[C@@H]3[C@@]4(C)[C@H](O)C[C@@H](O)[C@](C)(CO)[C@@H]4CC[C@@]3(C)[C@]1(C)CC2`, the IC50 in data set [1] and in data set [4] was over 3.7 µM each time. Further, the CC50 at 48 h in data set [2] is 11.1 µM; in data set [5], 16 µM.

Turning to `Nc1nc2c(ncn2COCCO)c(=O)[nH]1` [ACYCLOVIR], the IC50 in data set [1] was determined as 0.41 µM. Besides, the CC50 at 48 h in data set [2] was over 100 µM. The selectivity ratio in data set [3] is over 244.

In the case of `CCOC(=O)C1=C[C@@H](OC(CC)CC)[C@H](NC(C)=O)[C@@H](N)C1` [OSELTAMIVIR], the IC50 in data set [4] came to 1.63 µM.

Usually IC50 stands for the concentration needed to halve the response being measured.
